Bioassay records deposited in PubChem by several laboratories.
NPY Y2 blocker: NPY-Y2 (human) receptor antagonism | P49146 | NPY-Y2 expressing cells, antagonist mode | inhibition, % at 2.7 µM | hit rate 0.99% among 140,000 | AID 793; in the data active = inhibition above about 17%;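 also: 0% = vehicle with agonist challenge and 100% = reference antagonist with challenge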
NPY-Y2 PAM-ag: potentiates or activates human NPY-Y2 receptor; activation, % at 3.6 µM; hit rate 0.45% among 220,000; AID 1359; cells expressing NPY-Y2, potentiator/agonist read-out; P49146; in the data active = activation above about 27%;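 also: cells stimulated with NPY near EC25 plus isoproterenol at EC100; 0% = vehicle plus submaximal agonist and 100% = vehicle plus saturating agonist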
NPY-Y1 antag: NPY-Y1 (human) receptor antagonism; P25929; HEK293-CNG Y1 cells, membrane potential fluorescence; NPY at EC95, then isoproterenol; inhibition, % at 3.6 µM; hit rate 1% among 200,000; AID 1040;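 active = inhibition above the campaign mean inhibition of all tested compounds plus 3 SD, cut at about 20% in these data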;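 also: 0% = DMSO wells given NPY plus isoproterenol and 100% = isoproterenol alone without NPY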
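Benchmarks – high control isoproterenol alone, low control NPY with isoproterenol · Material – HEK293 Y1/CNG channel cell line · Times – dye 3 h, compound 60 min room temperature, stimulation 45 min · Probe or stimulus – NPY (25 nM), isoproterenol (1 µM), Ro 20-1724 (25 µM) · Evaluation – % inhibition of NPY effect · Signal – fluorescence, membrane potential probe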
NPY-Y1 PAM-ag: human NPY-Y1 potentiation or agonism, primary screen. P25929. NPY-Y1 expressing cells, potentiator/agonist activation. activation, % at 3.6 µM. hit rate 0.37% among 220,000. AID 1304; in the data active = activation above about 33%, passing the limit was not always enough;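 also: cells stimulated with NPY at EC10 then isoproterenol at EC100; 0% = low agonist plus stimulus and 100% = saturating agonist plus stimulus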
Furin inh: inhibitors of human furin; P09958; purified furin, fluorogenic substrate cleavage; inhibition, % at 20 µM or 30 µM; hit rate 0.061% among 220,000; AID 463115; in the data active = inhibition above about 25%
KCC2 mod: modulates chloride dependent transport by human KCC2. Q9H2X9. KCC2 cells, thallium flux FluoZin-2 fluorescence. B-score of Tl+ flux slope (higher = more flux/activation; lower = inhibition) at 10 µM. hit rate 2.2% among 190,000;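 active = thallium flux slope and its plate-corrected score both differing from the plate sample mean at a set confidence after two filtering rounds, in either direction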;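 also: slope of fluorescence scaled to starting intensity during 10 to 20 s after thallium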
Target sequence (Q9H2X9 whole entry, looked up): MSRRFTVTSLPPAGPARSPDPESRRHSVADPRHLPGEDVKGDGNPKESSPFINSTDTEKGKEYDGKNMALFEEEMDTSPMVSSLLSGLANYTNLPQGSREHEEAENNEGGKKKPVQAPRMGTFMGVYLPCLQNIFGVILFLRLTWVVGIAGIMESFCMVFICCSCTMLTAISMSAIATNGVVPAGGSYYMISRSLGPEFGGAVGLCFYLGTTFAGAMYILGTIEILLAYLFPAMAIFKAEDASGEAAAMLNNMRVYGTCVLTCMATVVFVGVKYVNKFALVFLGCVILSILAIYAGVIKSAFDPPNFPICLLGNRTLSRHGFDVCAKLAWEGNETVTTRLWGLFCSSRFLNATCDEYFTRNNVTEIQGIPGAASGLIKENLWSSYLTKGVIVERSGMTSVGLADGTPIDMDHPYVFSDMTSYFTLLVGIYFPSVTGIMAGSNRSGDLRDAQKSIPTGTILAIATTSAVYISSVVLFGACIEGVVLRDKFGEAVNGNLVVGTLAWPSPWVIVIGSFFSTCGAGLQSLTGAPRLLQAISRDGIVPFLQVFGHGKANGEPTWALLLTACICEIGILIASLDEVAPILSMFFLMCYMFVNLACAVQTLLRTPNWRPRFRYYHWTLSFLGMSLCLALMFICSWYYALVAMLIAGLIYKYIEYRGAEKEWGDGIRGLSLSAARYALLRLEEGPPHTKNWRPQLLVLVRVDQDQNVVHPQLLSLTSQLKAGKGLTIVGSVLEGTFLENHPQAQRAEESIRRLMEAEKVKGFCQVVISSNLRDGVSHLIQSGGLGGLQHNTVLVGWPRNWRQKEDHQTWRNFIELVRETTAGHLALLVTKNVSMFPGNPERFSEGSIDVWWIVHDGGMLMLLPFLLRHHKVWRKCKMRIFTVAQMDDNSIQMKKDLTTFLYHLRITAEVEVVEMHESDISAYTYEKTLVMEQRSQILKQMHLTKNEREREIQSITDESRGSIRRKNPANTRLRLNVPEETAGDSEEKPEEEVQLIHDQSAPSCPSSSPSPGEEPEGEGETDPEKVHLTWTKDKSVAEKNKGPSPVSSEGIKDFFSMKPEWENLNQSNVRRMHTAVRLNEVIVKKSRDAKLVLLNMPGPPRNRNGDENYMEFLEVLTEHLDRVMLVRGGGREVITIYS
NPY-Y1 pot conf: confirmation of human NPY-Y1 receptor potentiators or agonists; shares compounds with NPY-Y1 PAM-ag; cell-based NPY-Y1 potentiator/agonist assay; activation, % at 3.6 µM; hit rate 20% among 280; AID 1546; in the data active = activation above about 45%;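 also: cells challenged with NPY at its EC10 plus isoproterenol stimulus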
NPY-Y2 counter: NPY-Y2 potentiation or agonism as NPY-Y1 counter-screen; activation, % at 3.6 µM; HEK293-CNG cells, membrane-potential fluorescence (FLIPR), 1536-well; shares compounds with NPY-Y1 PAM-ag; hit rate 20% among 280; in the data active = activation above about 33%
NPY-Y1 ag: activates human NPY-Y1, counter-screen for NPY-Y1 potentiators; shares compounds with NPY-Y1 PAM-ag; HEK293 Y1-CNGC, membrane potential fluorescence, agonist mode; activation, % at 3.6 µM; hit rate 50% among 280; AID 1697;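 active = percent activation above the mean of DMSO-only control wells plus 3 SD of those wells, cut at about 18% in these data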;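 also: cells challenged with isoproterenol plus Ro 20-1724 with no NPY in test wells; Y1 agonism lowers isoproterenol-driven cAMP and reduces probe fluorescence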
NPY-Y2 ag: counter-screen for NPY-Y1 potentiators or agonists: agonists of NPY-Y2; shares compounds with NPY-Y1 PAM-ag; HEK293 Y2-CNGC, membrane potential fluorescence, agonist mode; activation, % at 3.6 µM; hit rate 67% among 280; AID 1698;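 active = activation above the solvent-only control wells' mean plus 3 SD, cut at about 11% in these data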;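 also: 0% = DMSO with isoproterenol and 100% = 40 nM NPY maximal response; agonism lowers cAMP so well fluorescence drops in active wells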
CNGC counter: blocks cyclic nucleotide gated channel in NPY-Y1 counter-screen | shares compounds with NPY-Y1 PAM-ag | HEK293-CNG parental, isoproterenol cAMP, membrane potential fluorescence | inhibition, % at 3.6 µM | hit rate 42% among 280;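 active = inhibition above the mean of stimulated solvent-only control wells plus 3 SD, cut at about 22% in these data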;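 also: 0% = isoproterenol-stimulated DMSO wells and 100% = unstimulated DMSO wells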
The depositor's hits bear a star. Most compounds without a hit are left out; they make up all but 3.7% or so of the library.

What do the screens show for `O=C(Nc1ccc([N+](=O)[O-])cc1)C(=O)Nc1cccc(C(=O)O)c1`?
NPY-Y2 PAM-ag: 35; NPY-Y1 PAM-ag: 52*; Furin inh: -8; NPY-Y1 pot conf: 36; NPY-Y2 counter: 19; NPY-Y1 ag: 24*; NPY-Y2 ag: 8; CNGC counter: 35*

How did COc1ccc(N(CCCN2C(=O)c3cccc4cccc(c34)C2=O)C(=O)c2ccncc2)cc1 do in these assays?
NPY-Y2 PAM-ag: -4; NPY-Y1 antag: 3; NPY-Y1 PAM-ag: 42*; Furin inh: -6; KCC2 mod: -1.1; NPY-Y1 pot conf: -2; NPY-Y2 counter: -7; NPY-Y1 ag: -11; NPY-Y2 ag: -4; CNGC counter: -4

What do the screens show for `Cc1[nH]n(-c2ccc([N+](=O)[O-])cc2)c(=O)c1C=NCCN1CCN(C(=O)c2cccc(F)c2)CC1`?
NPY Y2 blocker: 2; NPY-Y2 PAM-ag: 6; NPY-Y1 antag: -3; NPY-Y1 PAM-ag: 47*; Furin inh: -15; KCC2 mod: -0.71; NPY-Y1 pot conf: 15; NPY-Y2 counter: 5; NPY-Y1 ag: 11; NPY-Y2 ag: 2; CNGC counter: 7

What do the screens show for `Cc1nnc(SCC(=O)NC(C)(C)C)n1NCc1c(F)cccc1Cl`?
NPY-Y2 PAM-ag: -11; NPY-Y1 antag: 5; NPY-Y1 PAM-ag: -15; Furin inh: -15; KCC2 mod: 1.3

Results for Cc1ccc(O)c(N=Nc2ccc(S(=O)(=O)N3CCCC3)cc2)c1 ?
NPY-Y2 PAM-ag: 35; NPY-Y1 PAM-ag: 45*; Furin inh: -21; KCC2 mod: -0.13; NPY-Y1 pot conf: 45*; NPY-Y2 counter: 32; NPY-Y1 ag: 30*; NPY-Y2 ag: 42*; CNGC counter: 27*

Results for CN(C)NC(=S)NC1CCS(=O)(=O)C1 (stereo unspecified) ?
NPY-Y2 PAM-ag: -5; NPY-Y1 PAM-ag: -10; Furin inh: -24; KCC2 mod: 0.64

How did O=C(Nc1ccc(F)cc1)C1C2CCC3C(CCC21)C3(Cl)Cl (stereo unspecified) do in these assays?
NPY-Y2 PAM-ag: 8; NPY-Y1 PAM-ag: 52*; Furin inh: -19; KCC2 mod: 0.69; NPY-Y1 pot conf: 17; NPY-Y2 counter: 10; NPY-Y1 ag: 0; NPY-Y2 ag: -1; CNGC counter: 20

What do the screens show for `O=C(Nc1ccc(N2CCCCC2)cc1)c1ccc(F)cc1`?
NPY Y2 blocker: 3; NPY-Y2 PAM-ag: -1; NPY-Y1 antag: 0; NPY-Y1 PAM-ag: -7; Furin inh: -22; KCC2 mod: -0.43

What do the screens show for `O=C1c2cccc3cccc(c23)C(=O)N1CCN1CCN(CC(O)COCc2ccc(Cl)cc2)CC1` (stereo unspecified)?
NPY Y2 blocker: 3; NPY-Y2 PAM-ag: 29; NPY-Y1 antag: 3; NPY-Y1 PAM-ag: 37*; Furin inh: -22; KCC2 mod: -0.77; NPY-Y1 pot conf: 41; NPY-Y2 counter: 46*; NPY-Y1 ag: 31*; NPY-Y2 ag: 57*; CNGC counter: 47*

What do the screens show for `Cc1ccc(C(=O)Nc2ncc(C)s2)o1`?
NPY Y2 blocker: 0; NPY-Y2 PAM-ag: 2; NPY-Y1 antag: -1; NPY-Y1 PAM-ag: 3; Furin inh: -19

How did COc1ccc(C(=O)OC/C(O)=C(\C#N)c2nc3ccccc3[nH]2)cc1S(=O)(=O)N1CCOCC1 do in these assays?
NPY Y2 blocker: 1; NPY-Y2 PAM-ag: -4; NPY-Y1 antag: -3; NPY-Y1 PAM-ag: -32; Furin inh: -24; KCC2 mod: 0.17

Results for O=C(Nc1nc(-c2ccc(Cl)s2)cs1)c1cccs1 ?
NPY Y2 blocker: 5; NPY-Y2 PAM-ag: -15; NPY-Y1 antag: 2; NPY-Y1 PAM-ag: -3; Furin inh: -12; KCC2 mod: -0.34

Results for CCCC(=O)Nc1ccc(NC(=O)CCc2ccccc2)cn1 ?
NPY Y2 blocker: 3; NPY-Y2 PAM-ag: 17; NPY-Y1 antag: -5; NPY-Y1 PAM-ag: 52*; Furin inh: -25; KCC2 mod: -0.059; NPY-Y1 pot conf: -1; NPY-Y2 counter: 1; NPY-Y1 ag: -8; NPY-Y2 ag: 6; CNGC counter: 3

Results for Cc1ccc(-c2nc(Nc3ccc(N4CCOCC4)cc3)c3ccccc3n2)cc1 ?
NPY-Y2 PAM-ag: 37; NPY-Y1 PAM-ag: 53*; Furin inh: -24; KCC2 mod: -0.11; NPY-Y1 pot conf: 51*; NPY-Y2 counter: 42*; NPY-Y1 ag: 58*; NPY-Y2 ag: 45*; CNGC counter: 58*

How did CC(CNC(=O)c1cccs1)c1ccc([N+](=O)[O-])cc1 (stereo unspecified) do in these assays?
NPY-Y2 PAM-ag: -12; NPY-Y1 antag: 2; NPY-Y1 PAM-ag: -10; Furin inh: -25; KCC2 mod: -1.1

What do the screens show for `OC(CNC1Cc2ccccc2C1)COc1ccc(Cl)cc1` (stereo unspecified)?
NPY-Y2 PAM-ag: 23; NPY-Y1 PAM-ag: 45*; Furin inh: -22; KCC2 mod: 0.58; NPY-Y1 pot conf: -4; NPY-Y2 counter: 6; NPY-Y1 ag: 17*; NPY-Y2 ag: 16*; CNGC counter: -11

What do the screens show for `Cc1cc(C)c(NC(=O)COc2ccccc2C(=O)Nc2ccc3c(c2)oc2ccccc23)c(C)c1`?
NPY Y2 blocker: 0; NPY-Y2 PAM-ag: 13; NPY-Y1 antag: 0; NPY-Y1 PAM-ag: -12; Furin inh: -12; KCC2 mod: -0.23

Results for Cc1cccc(Nc2nc(N)c([N+](=O)[O-])c(NCc3ccccc3)n2)c1 ?
NPY-Y2 PAM-ag: 34; NPY-Y1 PAM-ag: 50*; Furin inh: -7; KCC2 mod: -0.49; NPY-Y1 pot conf: 48*; NPY-Y2 counter: 32; NPY-Y1 ag: 33*; NPY-Y2 ag: 31*; CNGC counter: 45*
